Results as given in ChEMBL document CHEMBL2016445, “Discovery of a novel class of potent and orally bioavailable sphingosine 1-phosphate receptor 1 antagonists” (J Med Chem, 2012).

Tests used:
[1] = target: T1, Sphingosine 1-phosphate receptor 1 (Homo sapiens, UniProt P21453); test: Antagonist activity at S1P1 receptor expressed in HEK293 cells assessed as inhibition of S1P-induced cAMP response after 90 mins by spectrophotometry; format: functional, cell-based
[2] = Drug uptake in nu/nu homozygous mouse plasma at 100 mg/kg, po as a solution in 10% EtOH/40% PEG400/water + 1:1 HCl after 4 hrs by HPLC/MS/MS analysis; format: ADME, organism-based; design: dose 100 mg/kg, route oral
Method in brief: (§1)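 Female Nu/Nu mice (~8 wk, 20-22 g) given a single 100 mpk oral dose at 10 mL/kg. Vehicles: 10% EtOH/45% or 40% PEG400/water + 1 molar equiv HCl, 10% EtOH/40% PEG400/20% Captisol + HCl, or 10% NMP/90% corn oil. Heparinized blood collected 1 and 4 h post-dose; plasma analysed by HPLC/MS/MS.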

[3] = Drug uptake in nu/nu homozygous mouse plasma at 100 mg/kg, po as a suspension in 10% NMP/corn oil after 4 hrs by HPLC/MS/MS analysis; format: ADME, organism-based; design: dose 100 mg/kg, route oral; method in brief: as §1
[4] = Drug uptake in nu/nu homozygous mouse plasma at 100 mg/kg, po as a suspension in 10% NMP/corn oil after 1 hr by HPLC/MS/MS analysis; format: ADME, organism-based; design: dose 100 mg/kg, route oral; method in brief: as §1
[5] = Drug uptake in nu/nu homozygous mouse plasma at 100 mg/kg, po as a solution in 10% EtOH/40% PEG400/water + 1:1 HCl after 1 hr by HPLC/MS/MS analysis; format: ADME, organism-based; design: dose 100 mg/kg, route oral; method in brief: as §1
[6] = Metabolic stability of the compound in mouse liver microsomes assessed as compound oxidation measuring disappearance of compound at 15 uM after 30 mins by LC/MS/MS analysis; format: ADME, Microsome; details: read-out: Drug degradation
Method in brief: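 Incubated in duplicate for 30 min at 37 °C: 15 µM compound, 0.15% DMSO, 0.5 mg/mL mouse liver microsomes, 1 mM NADPH, 100 mM potassium phosphate pH 7.4. Stopped with acetonitrile containing 0.1% formic acid. Parent remaining measured by LC/MS/MS; disappearance calculated relative to no-NADPH controls.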

[7] = system: Mus musculus; test: Toxicity in athymic nude mouse xenografted with human MDA-MB-231T cells assessed as body weight loss at 300 mg/kg, po qd for 14 days post implantation measured for 14 days; format: organism-based; design: dose 300 mg/kg, route oral; details: in vivo, 336 h
Method in brief: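 Female NCr athymic nude mice bearing mammary fat pad MDA-MB-231T tumors (1 x 10⁶ cells). Dosed orally once daily at 10 mL/kg from fresh solutions. Body weights recorded daily; clinical signs and survival monitored daily.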

[8] = target: T1, Sphingosine 1-phosphate receptor 1; test: Antagonist activity at S1P1 receptor expressed in HEK293 cells assessed as inhibition of S1P-induced tango beta-arrestin recruitment preincubated for 30 mins prior S1P addition measured after 16 to 18 hrs by luciferase reporter gene assay; format: functional, cell-based
[9] = target: Sphingosine 1-phosphate receptor 2 (Homo sapiens, UniProt O95136); test: Antagonist activity at S1P2 receptor expressed in HEK293 cells assessed as inhibition of S1P-induced tango beta-arrestin recruitment preincubated for 30 mins prior S1P addition measured after 16 to 18 hrs by luciferase reporter gene assay; format: functional, cell-based
Chain of Sphingosine 1-phosphate receptor 2 (O95136 whole entry): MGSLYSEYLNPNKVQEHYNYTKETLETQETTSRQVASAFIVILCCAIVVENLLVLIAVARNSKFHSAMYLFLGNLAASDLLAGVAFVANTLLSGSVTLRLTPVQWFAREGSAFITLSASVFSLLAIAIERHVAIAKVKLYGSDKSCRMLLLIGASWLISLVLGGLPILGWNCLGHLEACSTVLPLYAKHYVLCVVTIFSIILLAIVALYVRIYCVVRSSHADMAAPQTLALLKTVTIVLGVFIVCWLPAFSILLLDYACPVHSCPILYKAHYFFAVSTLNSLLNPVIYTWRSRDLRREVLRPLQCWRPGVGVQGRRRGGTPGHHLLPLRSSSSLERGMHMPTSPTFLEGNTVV

[10] = target: Sphingosine 1-phosphate receptor 3 (Homo sapiens, UniProt Q99500); test: Antagonist activity at S1P3 receptor expressed in HEK293 cells assessed as inhibition of S1P-induced tango beta-arrestin recruitment preincubated for 30 mins prior S1P addition measured after 16 to 18 hrs by luciferase reporter gene assay; format: functional, cell-based
Chain of Sphingosine 1-phosphate receptor 3 (Q99500 whole entry): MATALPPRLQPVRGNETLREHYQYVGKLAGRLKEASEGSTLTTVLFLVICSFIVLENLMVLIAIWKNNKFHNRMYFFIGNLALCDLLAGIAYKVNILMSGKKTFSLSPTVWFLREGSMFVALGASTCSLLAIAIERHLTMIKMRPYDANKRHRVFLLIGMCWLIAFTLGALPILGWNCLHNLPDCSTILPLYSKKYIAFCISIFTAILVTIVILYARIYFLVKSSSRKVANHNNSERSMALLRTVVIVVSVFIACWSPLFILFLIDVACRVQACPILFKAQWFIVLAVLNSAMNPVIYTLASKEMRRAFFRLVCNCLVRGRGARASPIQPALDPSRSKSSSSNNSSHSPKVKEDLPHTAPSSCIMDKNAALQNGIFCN

[11] = Antitumor activity against human MDA-MB-231T cells xenografted in athymic nude mouse assessed as tumor growth inhibition at 300 mg/kg, po qd for 14 days post implantation measured for 14 days; format: functional; details: 336 h, read-out: TGI
Method in brief: (§2)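 MDA-MB-231T cells grown in DMEM with 10% FBS. 1 x 10⁶ cells in ice-cold HBSS implanted into the mammary fat pad of female athymic nude (NCr) mice, 5-8 wk. Daily oral dosing at 10 mL/kg, solutions made fresh daily. Tumor weight measured twice weekly; TGI calculated against vehicle and staging-day weights; 2-tailed t-test, p<0.05.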

[12] = Drug uptake in nu/nu homozygous mouse plasma at 100 mg/kg, po as a suspension in 10% NMP/corn oil after 24 hrs by HPLC/MS/MS analysis; format: ADME, organism-based; design: dose 100 mg/kg, route oral
[13] = target: Cytochrome P450 3A4 (Homo sapiens, UniProt P08684); test: Inhibition of human CYP3A4 using testosterone as substrate by LC/MS/MS analysis; format: ADME
Chain of Cytochrome P450 3A4 (P08684 whole entry): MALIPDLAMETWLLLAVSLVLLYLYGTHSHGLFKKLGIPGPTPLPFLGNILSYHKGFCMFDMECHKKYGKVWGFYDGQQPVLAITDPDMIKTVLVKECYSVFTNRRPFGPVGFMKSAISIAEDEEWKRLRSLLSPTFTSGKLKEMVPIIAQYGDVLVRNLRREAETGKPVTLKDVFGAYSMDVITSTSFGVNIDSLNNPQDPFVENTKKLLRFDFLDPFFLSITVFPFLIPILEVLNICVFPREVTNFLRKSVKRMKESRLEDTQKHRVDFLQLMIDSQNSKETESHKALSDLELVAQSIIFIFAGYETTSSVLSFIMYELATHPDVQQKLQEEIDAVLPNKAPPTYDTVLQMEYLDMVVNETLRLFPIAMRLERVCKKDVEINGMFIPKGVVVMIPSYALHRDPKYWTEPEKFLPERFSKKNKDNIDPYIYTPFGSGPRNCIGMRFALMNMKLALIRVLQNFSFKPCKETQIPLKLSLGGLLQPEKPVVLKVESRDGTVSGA
Method in brief: (§3)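 Pooled human liver microsomes in 100 mM potassium phosphate, pH 7.4, at 37 °C with 1000 µM NADPH for 15 min. Microsomes 0.15 mg/mL for CYP2C9 and CYP2D6, 0.25 mg/mL for CYP3A4. Inhibitor tested at six concentrations (0.2–50 µM). Reactions quenched with acetonitrile; metabolite measured by LC/MS/MS; IC50 from 4-parameter sigmoidal fit.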

[14] = target: Cytochrome P450 2C9 (Homo sapiens, UniProt P11712); test: Inhibition of human CYP2C9 using tolbutamide as substrate by LC/MS/MS analysis; format: ADME; method in brief: as §3
Chain of Cytochrome P450 2C9 (P11712 whole entry): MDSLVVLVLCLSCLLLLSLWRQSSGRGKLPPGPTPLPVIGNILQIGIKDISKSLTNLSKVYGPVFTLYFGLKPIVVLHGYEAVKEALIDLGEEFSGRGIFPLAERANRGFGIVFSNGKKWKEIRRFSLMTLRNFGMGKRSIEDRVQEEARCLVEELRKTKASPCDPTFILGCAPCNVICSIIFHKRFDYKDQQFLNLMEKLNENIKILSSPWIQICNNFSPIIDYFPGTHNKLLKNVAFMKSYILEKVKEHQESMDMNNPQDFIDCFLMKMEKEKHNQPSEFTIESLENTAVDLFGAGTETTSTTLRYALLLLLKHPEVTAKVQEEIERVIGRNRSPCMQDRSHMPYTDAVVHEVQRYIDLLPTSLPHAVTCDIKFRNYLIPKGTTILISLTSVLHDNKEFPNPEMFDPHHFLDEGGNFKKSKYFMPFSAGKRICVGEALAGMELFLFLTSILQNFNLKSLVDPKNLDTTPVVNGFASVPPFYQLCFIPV

[15] = target: Cytochrome P450 2D6 (Homo sapiens, UniProt P10635); test: Inhibition of human CYP2D6 using bufuralol as substrate by LC/MS/MS analysis; format: ADME; method in brief: as §3
Chain of Cytochrome P450 2D6 (P10635 whole entry): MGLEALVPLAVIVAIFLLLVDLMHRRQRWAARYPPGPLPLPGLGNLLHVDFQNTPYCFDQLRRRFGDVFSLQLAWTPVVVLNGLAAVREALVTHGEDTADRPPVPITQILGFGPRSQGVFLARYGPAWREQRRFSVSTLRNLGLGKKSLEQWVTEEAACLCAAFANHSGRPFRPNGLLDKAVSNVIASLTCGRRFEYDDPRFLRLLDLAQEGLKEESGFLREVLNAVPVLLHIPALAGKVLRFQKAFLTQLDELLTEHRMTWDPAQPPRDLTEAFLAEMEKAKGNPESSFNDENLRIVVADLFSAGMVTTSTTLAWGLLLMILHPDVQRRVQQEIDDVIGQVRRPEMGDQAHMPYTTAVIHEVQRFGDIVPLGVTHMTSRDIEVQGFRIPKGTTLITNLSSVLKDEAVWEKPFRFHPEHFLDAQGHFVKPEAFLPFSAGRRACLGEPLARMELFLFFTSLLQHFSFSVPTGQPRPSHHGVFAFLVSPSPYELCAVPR

[16] = Antitumor activity against human MDA-MB-231T cells xenografted in athymic nude mouse assessed as tumor growth inhibition at 100 mg/kg, po qd for 14 days post implantation measured for 14 days; format: functional; details: 336 h, read-out: TGI; method in brief: as §2

T1 sequence (P21453 whole entry): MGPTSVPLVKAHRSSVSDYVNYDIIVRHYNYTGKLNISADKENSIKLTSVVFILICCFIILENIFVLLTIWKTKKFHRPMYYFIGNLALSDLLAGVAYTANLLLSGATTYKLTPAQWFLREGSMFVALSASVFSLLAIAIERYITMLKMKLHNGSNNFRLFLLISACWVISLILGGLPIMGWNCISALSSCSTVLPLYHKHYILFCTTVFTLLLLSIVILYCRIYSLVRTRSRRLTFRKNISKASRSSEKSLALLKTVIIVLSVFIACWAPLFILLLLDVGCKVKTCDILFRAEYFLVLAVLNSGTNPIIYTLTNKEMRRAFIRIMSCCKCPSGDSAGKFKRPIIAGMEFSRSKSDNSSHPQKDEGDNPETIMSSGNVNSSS

Compound: O=C(Cc1cnc[nH]1)N[C@@H](COCc1ccccc1)C(=O)Nc1ccc(Oc2cccc(Cl)c2)cc1
- IC50 [1]: 0.096 µM

Compound: CN(CC(=O)N[C@H](COCc1ccccc1)C(=O)Nc1ccc(Oc2ccccc2)cc1)C(=O)c1ccccc1
- IC50 [1]: > 10 µM

Compound: CN(CC(=O)N[C@@H](COCc1ccccc1)C(=O)Nc1ccc(Oc2ccccc2)cc1)C(=O)c1ccccc1
- IC50 [1]: 0.548 µM

Compound: O=C(N[C@@H](COCc1ccccc1)C(=O)Nc1ccc(Oc2ccccc2)cc1)c1cnc[nH]1
- IC50 [1]: > 1 µM

Compound: O=C(Cc1cnc[nH]1)N[C@@H](COCc1ccccc1)C(=O)Nc1ccc(Oc2ccccc2)cc1
- concentration at 4 h [2]: 3 µM
- concentration at 4 h [3]: 0.3 µM
- concentration at 1 h [4]: 4.4 µM
- IC50 [1]: 0.033 µM
- concentration at 1 h [5]: 5 µM
- metabolised at 0.5 h, 15 µM [6]: 28%

Compound: Cn1cnc(CC(=O)N[C@@H](COCc2ccccc2)C(=O)Nc2ccc(Oc3ccccc3)cc2)c1
- IC50 [1]: 0.228 µM

Compound: O=C(Cc1cc(Cl)ccc1Cl)N[C@@H](COCc1ccccc1)C(=O)Nc1ccc(Oc2ccccc2)cc1
- IC50 [1]: > 10 µM

Compound: O=C(Cc1ccccc1F)N[C@@H](COCc1ccccc1)C(=O)Nc1ccc(Oc2ccccc2)cc1
- IC50 [1]: 0.5 µM

Compound: O=C(Cc1cnc[nH]1)N[C@@H](COCc1ccccc1)C(=O)Nc1ccc(Oc2ccccc2)c(Cl)c1
- IC50 [1]: 0.211 µM

Compound: O=C(Cc1cnc[nH]1)N[C@@H](COCc1ccccc1)C(=O)Nc1ccc(Oc2ccccc2Cl)cc1
- IC50 [1]: > 10 µM

Compound: O=C(Cc1c[nH]cn1)N[C@@H](COCc1ccccc1)C(=O)Nc1ccc(Oc2ccc(F)cc2)cc1
- Activity [7]: Non-toxic
- concentration at 4 h [2]: 3 µM
- IC50 [1]: 0.013 µM
- concentration at 1 h [5]: 8 µM
- metabolised at 0.5 h, 15 µM [6]: 9%
- IC50 [8]: 0.284 µM
- IC50 [9]: > 10 µM
- IC50 [10]: > 10 µM
- inhibition in vivo at 300 mg/kg [11]: 54%

Compound: O=C(Cc1cnc[nH]1)N[C@@H](COCc1ccccc1)C(=O)Nc1ccc(OC2CCCCC2)cc1
- IC50 [1]: 0.702 µM

Compound: O=C(Cc1c[nH]cn1)N[C@@H](COCc1ccccc1)C(=O)Nc1ccc(OCc2ccccc2)cc1
- IC50 [1]: 0.152 µM

Compound: O=C(Cc1cnc[nH]1)N[C@@H](COCc1ccccc1)C(=O)Nc1ccc2oc3ccccc3c2c1
- IC50 [1]: > 10 µM

Compound: O=C(Cc1cnc[nH]1)N[C@@H](COCc1ccccc1)C(=O)Nc1ccc(Cc2ccccc2)cc1
- IC50 [1]: > 10 µM

Compound: O=C(Cc1cnc[nH]1)N[C@@H](COCc1ccccc1)C(=O)Nc1ccc(Nc2ccccc2)cc1
- IC50 [1]: 0.743 µM

Compound: O=C(Cc1cnc[nH]1)N[C@@H](COCc1ccccc1)C(=O)Nc1ccc(-c2ccccc2)cc1
- IC50 [1]: > 10 µM

Compound: O=C(Cc1cnc[nH]1)N[C@@H](CCCc1ccccc1)C(=O)Nc1ccc(Oc2ccccc2)cc1
- IC50 [1]: 0.014 µM

Compound: C[C@H](NC(=O)Cc1cnc[nH]1)C(=O)Nc1ccc(Oc2ccc(Cl)cc2)cc1
- IC50 [1]: 0.752 µM

Compound: O=C(Cc1cnc[nH]1)N[C@@H](Cc1ccccc1)C(=O)Nc1ccc(Oc2ccc(Cl)cc2)cc1
- IC50 [1]: 0.326 µM

Compound: CN(C(=O)Cc1c[nH]cn1)[C@@H](COCc1ccccc1)C(=O)Nc1ccc(Oc2ccccc2)cc1
- IC50 [1]: 0.181 µM

Compound: CN(C(=O)[C@H](COCc1ccccc1)NC(=O)Cc1cnc[nH]1)c1ccc(Oc2ccccc2)cc1
- IC50 [1]: 8.28 µM

Compound: O=C(Nc1ccc(Oc2ccc(F)cc2)cc1)[C@@H]1CN(Cc2ccccc2)CCN1C(=O)Cc1cnc[nH]1
- concentration at 4 h [3]: 6.3 µM
- IC50 [1]: 0.084 µM
- concentration at 24 h [12]: 9.2 µM

Compound: O=C(Nc1ccc(Oc2ccc(F)cc2)cc1)[C@@H]1C[C@@H](Cc2ccccc2)CN1C(=O)Cc1cnc[nH]1
- concentration at 4 h [3]: 9.8 µM
- concentration at 1 h [4]: 26.2 µM
- IC50 [13]: 7.15 µM
- IC50 [1]: 0.0847 µM
- IC50 [14]: < 0.205 µM
- IC50 [15]: 1.18 µM

Compound: O=C(Nc1ccc(Oc2ccc(F)cc2)cc1)[C@@H]1C[C@@H](c2ccccc2)CN1C(=O)Cc1cnc[nH]1
- concentration at 4 h [3]: 27.2 µM
- IC50 [13]: 0.301 µM
- IC50 [1]: 0.158 µM
- IC50 [14]: 0.213 µM
- concentration at 24 h [12]: 5 µM
- IC50 [15]: 0.663 µM

Compound: O=C(Nc1ccc(Oc2ccc(F)cc2)cc1)[C@@H]1C[C@@H](c2ccccc2)CN1C(=O)Cn1cncn1
- IC50 [1]: 0.492 µM

Compound: O=C(Nc1ccc(Oc2ccc(F)cc2)cc1)[C@@H]1C[C@@H](Cc2ccccc2)CN1C(=O)Cn1cncn1
- concentration at 4 h [3]: 86.4 µM
- IC50 [13]: > 20 µM
- IC50 [1]: 0.0068 µM
- metabolised at 0.5 h, 15 µM [6]: 13%
- IC50 [8]: 0.045 µM
- IC50 [9]: > 10 µM
- IC50 [10]: > 10 µM
- IC50 [14]: 2.29 µM
- concentration at 24 h [12]: 8.3 µM
- IC50 [15]: 0.392 µM

Compound: O=C(Nc1ccc(Oc2ccc(F)cc2)cc1)[C@@H]1C[C@@H](Cc2ccc(F)cc2)CN1C(=O)Cn1cncn1
- concentration at 4 h [3]: 104 µM
- IC50 [13]: 12.6 µM
- IC50 [1]: 0.0058 µM
- metabolised at 0.5 h, 15 µM [6]: 8%
- IC50 [8]: 0.013 µM
- IC50 [9]: > 10 µM
- IC50 [10]: > 10 µM
- IC50 [14]: 2.19 µM
- concentration at 24 h [12]: 18 µM
- IC50 [15]: 7.37 µM

Compound: O=C(Nc1ccc(Oc2ccc(F)cc2)cc1)[C@@H]1C[C@H](Cc2ccc(F)cc2)CN1C(=O)Cn1cncn1
- IC50 [13]: > 20 µM
- IC50 [1]: 0.048 µM
- IC50 [14]: 1.35 µM
- IC50 [15]: 3.78 µM

Compound: O=C(Nc1ccc(Oc2ccc(F)cc2)cc1)[C@H]1C[C@H](Cc2ccc(F)cc2)CN1C(=O)Cn1ccnn1
- IC50 [1]: > 1 µM

Compound: O=C(Nc1ccc(Oc2ccc(F)cc2)cc1)[C@@H]1C[C@@H](Cc2ccc(F)cc2)CN1C(=O)Cn1nccn1
- concentration at 4 h [3]: 23 µM
- IC50 [13]: > 20 µM
- IC50 [1]: 0.0048 µM
- inhibition in vivo at 100 mg/kg [16]: 60%
- IC50 [8]: 0.021 µM
- IC50 [9]: > 10 µM
- IC50 [10]: > 10 µM
- IC50 [14]: 17.4 µM
- concentration at 24 h [12]: 2 µM
- IC50 [15]: > 50 µM

Compound: O=C(CCCC(=O)c1cccs1)NC(COCc1ccccc1)C(=O)Nc1ccc(Oc2ccccc2)cc1 (racemic)
- IC50 [1]: 0.286 µM

Compound: O=C(NC(COCc1ccccc1)C(=O)Nc1ccc(Oc2ccccc2)cc1)C1CC1 (racemic)
- IC50 [1]: 0.297 µM
